# According to ChEMBL document CHEMBL1127783, “Sugar-linked dithiocarbamates as modulators of metabolic and genotoxic properties of N-nitroso compounds” (J Med Chem, 1994):
# “And” between values parts separate entries of the source, which are not always exact repeats. Identical values can stand only once.
# Tests used:
# Rattus norvegicus [1] = species: Rattus norvegicus; assay: Tested in vitro for N-nitrosodimethylamine (NDMA) demethylase activity at 1 mM for 2 mM concentration of acetaldehyde; assay type: functional
# How it was run: (§1)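 Liver microsomal fraction from untreated male Sprague–Dawley rats with NADPH-generating system. NDMA substrate 0.1–1 mM; test compound 2–20 mM or DDTC 2 mM added. Formaldehyde and acetaldehyde formed measured as (2,4-dinitrophenyl)hydrazones. Mean ± SD of three separate experiments.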
# [2] = Tested for the half life period in beta glucosidase at pH of 7.4; 6-12 days; assay type: ADME; details: pH 7.4
# Rattus norvegicus [3] = assay: Tested ex vivo for analysis of DNA single-strand breaks in primary rat hepatocyte by oral treatment of NaCl during first gavage; assay type: functional
# How it was run: (§2)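 Fasted rats given a first gavage of 0.5 mmol/kg test agent or saline, then NDEA (1.4 mg/kg) or saline by a second gavage 2 h later, both in 10 mL NaCl/kg. At 1 h after the second gavage, hepatocytes were isolated by two-step in situ perfusion under metophane anaesthesia. Alkaline filter elution: 1.5 × 10⁶ cells/filter, lysis at pH 10 with SDS/proteinase K, ten elution fractions, DNA measured by Hoechst 33258 fluorescence. Readout is control minus treated % DNA retained on filter; n = 6.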
# Rattus norvegicus [4] = assay: Tested for cumulative urinary excretion following intraperitoneal dose of 100 mg/kg in rat at 8-24 h; assay type: functional, Urine
# How it was run: (§3)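 Rats (five per group) were given a single 100 mg/kg dose ip or as an iv bolus. Each was housed alone in a metabolism cage, and urine was collected over 0–8 h and 8–24 h. Parent compound and the monosaccharide-linked metabolite in urine were quantified and reported as cumulative % of dose, mean ± SD.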
# Rattus norvegicus [5] = assay: Tested for cumulative urinary excretion following intravenous bolus dose of 100 mg/kg in rat at 8-24 h; assay type: functional, Urine; how it was run: as §3
# Rattus norvegicus [6] = assay: Tested for area under the curve (AUC) after intravenous bolus administration of 100 mg/kg in rat 2; assay type: ADME, organism-based; design: dose 100 mg/kg, route intravenous; details: in vivo
# How it was run: (§4)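 Rats (two per compound) were catheterised in the jugular vein under chloral hydrate. A 100 mg/kg iv bolus was given through the catheter, followed by a saline rinse. Serial blood samples (250–300 μL) were collected into heparinized tubes and centrifuged for plasma. Each rat's plasma concentration–time data were fitted by nonlinear regression to a compartment model to derive AUC, MRT, CL, Vss and phase half-lives. Body weight was recorded for each rat.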
# Rattus norvegicus [7] = species: Rattus norvegicus; assay: Tested in vitro for N-nitrosodimethylamine (NDMA) demethylase activity at 2 mM for 0 mM concentration of formaldehyde; assay type: functional; how it was run: as §1
# Rattus norvegicus [8] = assay: Tested for area under the curve (AUC) after intravenous bolus administration of 100 mg/kg in rat 1; assay type: ADME, organism-based; design: dose 100 mg/kg, route intravenous; details: in vivo; how it was run: as §4
# [9] = Tested for half -life alpha after intravenous bolus administration of 100 mg/kg in rat 1; assay type: ADME, organism-based; design: dose 100 mg/kg, route intravenous; details: in vivo, read-out: T1/2 alpha; how it was run: as §4
# Rattus norvegicus [10] = species: Rattus norvegicus; assay: Tested in vitro for N-nitrosodimethylamine (NDMA) demethylase activity at 2 mM for 2 mM concentration of formaldehyde; assay type: functional; how it was run: as §1
# Rattus norvegicus [11] = assay: Tested ex vivo for analysis of DNA single-strand breaks in primary rat hepatocyte by oral treatment of NDEA during second gavage, 2 hr after first gavage.; assay type: functional; how it was run: as §2
# Rattus norvegicus [12] = species: Rattus norvegicus; assay: Tested in vitro for N-nitrosodimethylamine (NDMA) demethylase activity at 0.1 mM for 0 mM concentration of acetaldehyde; assay type: functional; how it was run: as §1
# Rattus norvegicus [13] = assay: Tested for body weight after intravenous bolus administration of 100 mg/kg in rat 2; assay type: ADME, organism-based; design: dose 100 mg/kg, route intravenous; details: in vivo; how it was run: as §4
# Rattus norvegicus [14] = species: Rattus norvegicus; assay: Tested in vitro for N-nitrosodimethylamine (NDMA) demethylase activity at 0.1 mM for 0 mM concentration of formaldehyde; assay type: functional; how it was run: as §1
# Rattus norvegicus [15] = assay: Tested for body weight after intravenous bolus administration of 100 mg/kg in rat 1; assay type: ADME, organism-based; design: dose 100 mg/kg, route intravenous; details: in vivo; how it was run: as §4
# Rattus norvegicus [16] = species: Rattus norvegicus; assay: Tested in vitro for N-nitrosodimethylamine (NDMA) demethylase activity at 0.1 mM for 2 mM concentration of formaldehyde; assay type: functional; how it was run: as §1
# Rattus norvegicus [17] = assay: Tested for cumulative urinary excretion following intravenous bolus dose of 100 mg/kg in rat at 0-8 hr was recovered; assay type: functional, Urine; how it was run: as §3
# Rattus norvegicus [18] = assay: Tested for steady state volume of distribution (Vss) after intravenous bolus administration of 100 mg/kg in rat 2; assay type: ADME, organism-based; design: dose 100 mg/kg, route intravenous; details: in vivo; how it was run: as §4
# [19] = Tested for half life beta after intravenous bolus administration of 100 mg/kg in rat 2; assay type: ADME, organism-based; design: dose 100 mg/kg, route intravenous; details: in vivo, read-out: T1/2 beta; how it was run: as §4
# Rattus norvegicus [20] = assay: Tested for cumulative urinary excretion following intravenous bolus dose of 100 mg/kg in rat at 0-8 h; assay type: functional, Urine; how it was run: as §3
# [21] = Tested for the half life period in alpha glucosidase at pH of 7.4; 9-18 days; assay type: ADME; details: pH 7.4
# Rattus norvegicus [22] = species: Rattus norvegicus; assay: Tested in vitro for N-nitrosodimethylamine (NDMA) demethylase activity at 0.1 mM for 2 mM concentration of acetaldehyde; assay type: functional; how it was run: as §1
# Rattus norvegicus [23] = species: Rattus norvegicus; assay: Tested in vitro for N-nitrosodimethylamine (NDMA) demethylase activity at 2 mM for 5 mM concentration of formaldehyde; assay type: functional; how it was run: as §1
# Rattus norvegicus [24] = assay: Tested for cumulative urinary excretion following intraperitoneal dose of 100 mg/kg in rat at 0-8 h; assay type: functional, Urine; how it was run: as §3
# Rattus norvegicus [25] = assay: Tested for cumulative urinary excretion following intravenous bolus dose of 100 mg/kg in rat at 8-24 h was recovered; assay type: functional, Urine; how it was run: as §3
# Rattus norvegicus [26] = assay: Tested for total body clearance (CL) after intravenous bolus administration of 100 mg/kg in rat 2; assay type: ADME, organism-based; design: dose 100 mg/kg, route intravenous; details: in vivo; how it was run: as §4
# Rattus norvegicus [27] = species: Rattus norvegicus; assay: Tested in vitro for N-nitrosodimethylamine (NDMA) demethylase activity at 0.5 mM for 2 mM concentration of acetaldehyde; assay type: functional; how it was run: as §1
# [28] = Tested for half -life alpha after intravenous bolus administration of 100 mg/kg in rat 2; assay type: ADME, organism-based; design: dose 100 mg/kg, route intravenous; details: in vivo, read-out: T1/2 alpha; how it was run: as §4
# Rattus norvegicus [29] = assay: Tested for total body clearance (CL) after intravenous bolus administration of 100 mg/kg in rat 1; assay type: ADME, organism-based; design: dose 100 mg/kg, route intravenous; details: in vivo; how it was run: as §4
# Rattus norvegicus [30] = assay: Tested for steady state volume of distribution (Vss) after intravenous bolus administration of 100 mg/kg in rat 1; assay type: ADME, organism-based; design: dose 100 mg/kg, route intravenous; details: in vivo; how it was run: as §4
# Rattus norvegicus [31] = assay: Tested for cumulative urinary excretion following intraperitoneal dose of 100 mg/kg in rat at 0-8 hr was recovered; assay type: functional, Urine; how it was run: as §3
# Rattus norvegicus [32] = species: Rattus norvegicus; assay: Tested in vitro for N-nitrosodimethylamine (NDMA) demethylase activity at 0.5 mM for 2 mM concentration of formaldehyde; assay type: functional; how it was run: as §1
# Rattus norvegicus [33] = species: Rattus norvegicus; assay: Tested in vitro for N-nitrosodimethylamine (NDMA) demethylase activity at 2 mM for 2 mM concentration of acetaldehyde; assay type: functional; how it was run: as §1
# Rattus norvegicus [34] = assay: Tested for half life beta after intravenous bolus administration of 100 mg/kg in rat 1; assay type: ADME, organism-based; design: dose 100 mg/kg, route intravenous; details: in vivo; how it was run: as §4
# Rattus norvegicus [35] = species: Rattus norvegicus; assay: Tested in vitro for N-nitrosodimethylamine (NDMA) demethylase activity at 2 mM for 5 mM concentration of acetaldehyde; assay type: functional; how it was run: as §1
# Rattus norvegicus [36] = assay: Tested ex vivo for analysis of DNA single-strand breaks in primary rat hepatocyte by oral treatment of NaCl during second gavage, 2 hr after first gavage.; assay type: functional; how it was run: as §2
# Rattus norvegicus [37] = assay: Tested for mean residence time (MRT) after intravenous bolus administration of 100 mg/kg in rat 1; assay type: ADME, organism-based; design: dose 100 mg/kg, route intravenous; details: in vivo; how it was run: as §4
# [38] = Tested for half life gamma after intravenous bolus administration of 100 mg/kg in rat 1; assay type: ADME, organism-based; design: dose 100 mg/kg, route intravenous; details: in vivo, read-out: T1/2 gamma; how it was run: as §4
# [39] = Tested for half life gamma after intravenous bolus administration of 100 mg/kg in rat 2; assay type: ADME, organism-based; design: dose 100 mg/kg, route intravenous; details: in vivo, read-out: T1/2 gamma; how it was run: as §4
# Rattus norvegicus [40] = species: Rattus norvegicus; assay: Tested in vitro for N-nitrosodimethylamine (NDMA) demethylase activity at 1 mM for 2 mM concentration of formaldehyde; assay type: functional; how it was run: as §1
# [41] = Tested for the half life period in phosphate buffer at pH of 7.4; Stable; assay type: ADME; details: pH 7.4
# Rattus norvegicus [42] = assay: Tested for cumulative urinary excretion following intraperitoneal dose of 100 mg/kg in rat at 8-24 hr was recovered; assay type: functional, Urine; how it was run: as §3
# Rattus norvegicus [43] = species: Rattus norvegicus; assay: Tested in vitro for N-nitrosodimethylamine (NDMA) demethylase activity at 2 mM for 0 mM concentration of acetaldehyde; assay type: functional; how it was run: as §1
# Rattus norvegicus [44] = assay: Tested ex vivo for analysis of DNA single-strand breaks in primary rat hepatocyte by oral treatment of NDEA during first gavage; assay type: functional
# Rattus norvegicus [45] = assay: Tested for mean residence time (MRT) after intravenous bolus administration of 100 mg/kg in rat 2; assay type: ADME, organism-based; design: dose 100 mg/kg, route intravenous; details: in vivo; how it was run: as §4
# Rattus norvegicus [46] = species: Rattus norvegicus; assay: Tested in vitro for N-nitrosodimethylamine (NDMA) demethylase activity at 2 mM for 20 mM concentration of formaldehyde; assay type: functional; how it was run: as §1
smiles,measurement,setting,value
CCN(CC)C(=S)SC1OC(CO)C(O)C(O)C1O (stereo not given),Acetaldehyde,Rattus norvegicus [1],4.3 nM (mg of protein)-1
same,half-life,[2],6 days
same,DNA on filter,Rattus norvegicus [3],60
same,Viability,Rattus norvegicus [3],82%
same,Excretion,Rattus norvegicus [4],2.2 % of dose
same,Excretion,Rattus norvegicus [5],1.5 % of dose
same,AUC,Rattus norvegicus [6],11.4 uM min l-1
same,Formaldehyde,Rattus norvegicus [7],15 nM (mg of protein)-1
same,AUC,Rattus norvegicus [8],17.6 uM min l-1
same,half-life,[9],3.7 min
same,Formaldehyde,Rattus norvegicus [10],14.7 nM (mg of protein)-1
same,DNA on filter,Rattus norvegicus [11],77
same,Viability,Rattus norvegicus [11],106%
same,Acetaldehyde,Rattus norvegicus [12],0 nM (mg of protein)-1
same,Body weight,Rattus norvegicus [13],150 g
same,Formaldehyde,Rattus norvegicus [14],4.6 nM (mg of protein)-1
same,Body weight,Rattus norvegicus [15],140 g
same,Formaldehyde,Rattus norvegicus [16],1.2 nM (mg of protein)-1
same,Excretion,Rattus norvegicus [17],13.1 % of dose
same,Vss,Rattus norvegicus [18],184.8 mL/kg
same,half-life,[19],23.6 min
same,Excretion,Rattus norvegicus [20],34.5 % of dose
same,half-life,[21],9 days
same,Acetaldehyde,Rattus norvegicus [22],10.9 nM (mg of protein)-1
same,Formaldehyde,Rattus norvegicus [23],11.9 nM (mg of protein)-1
same,Excretion,Rattus norvegicus [24],31.2 % of dose
same,Excretion,Rattus norvegicus [25],1.2 % of dose
same,Clearance,Rattus norvegicus [26],42.1 mL/kg/min
same,Acetaldehyde,Rattus norvegicus [27],8.5 nM (mg of protein)-1
same,half-life,[28],5.2 min
same,Clearance,Rattus norvegicus [29],25.5 mL/kg/min
same,Vss,Rattus norvegicus [30],152.6 mL/kg
same,Excretion,Rattus norvegicus [31],21 % of dose
same,Formaldehyde,Rattus norvegicus [32],9 nM (mg of protein)-1
same,Acetaldehyde,Rattus norvegicus [33],13.8 nM (mg of protein)-1 and 31.5 nM (mg of protein)-1
same,T1/2 beta,Rattus norvegicus [34],19.3 min
same,Acetaldehyde,Rattus norvegicus [35],25.9 nM (mg of protein)-1
same,DNA on filter,Rattus norvegicus [36],58
same,Viability,Rattus norvegicus [36],100%
same,MRT,Rattus norvegicus [37],59.8 min
same,half-life,[38],88.8 min
same,half-life,[39],129 min
same,Formaldehyde,Rattus norvegicus [40],6.2 nM (mg of protein)-1
same,T1/2,[41],Stable
same,Excretion,Rattus norvegicus [42],1 % of dose
same,Acetaldehyde,Rattus norvegicus [43],0 nM (mg of protein)-1
same,DNA on filter,Rattus norvegicus [44],74
same,Viability,Rattus norvegicus [44],92%
same,MRT,Rattus norvegicus [45],43.8 min
same,Formaldehyde,Rattus norvegicus [46],1.5 nM (mg of protein)-1
